From ChEMBL document CHEMBL1141088, “A new pyridazine series of GABAA alpha5 ligands” (J Med Chem, 2005)

Key:
[1] = molecular target: T1, GABA-A receptor; alpha-3/beta-3/gamma-2 (Homo sapiens) (UniProt P18507+P28472+P34903); assay: Efficacy at GABAA alpha-3-beta-3-gamma-2 receptor expressed in mouse fibroblast L(tk-) cells measured at 300 nM derived from at least three plates/day screened over a minimum of 2 days; format: functional, cell-based
In short: (§1)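 FRET membrane-potential (VIPR) assay in L(tk-) cells with receptor expression induced 24 h by 1 µM dexamethasone. Dye-loaded 30 min in low-Cl- HEPES buffer pH 7.4: 4 µM CC2-DMPE, 1 µM DiSBAC2(3), 0.5 mM tartrazine. Basal read 8 s, compound at 300 nM, half-maximal GABA 22 s later, 1 Hz reads. Background-subtracted 460/580 nm ratio, normalized to DMCM as -100%.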

[2] = molecular target: T2, GABA-A receptor; alpha-5/beta-3/gamma-2 (Homo sapiens, UniProt P18507+P28472+P31644); assay: Displacement of [3H]-Ro- 15-1788 binding from human recombinant Gamma-aminobutyric acid A receptor alpha-5-beta-3-gamma-2 expressed in mouse fibroblast L(tk-) cells (30 min at 24 degrees C, pH 7.4); format: cell-based
T2 sequence (P18507 whole entry): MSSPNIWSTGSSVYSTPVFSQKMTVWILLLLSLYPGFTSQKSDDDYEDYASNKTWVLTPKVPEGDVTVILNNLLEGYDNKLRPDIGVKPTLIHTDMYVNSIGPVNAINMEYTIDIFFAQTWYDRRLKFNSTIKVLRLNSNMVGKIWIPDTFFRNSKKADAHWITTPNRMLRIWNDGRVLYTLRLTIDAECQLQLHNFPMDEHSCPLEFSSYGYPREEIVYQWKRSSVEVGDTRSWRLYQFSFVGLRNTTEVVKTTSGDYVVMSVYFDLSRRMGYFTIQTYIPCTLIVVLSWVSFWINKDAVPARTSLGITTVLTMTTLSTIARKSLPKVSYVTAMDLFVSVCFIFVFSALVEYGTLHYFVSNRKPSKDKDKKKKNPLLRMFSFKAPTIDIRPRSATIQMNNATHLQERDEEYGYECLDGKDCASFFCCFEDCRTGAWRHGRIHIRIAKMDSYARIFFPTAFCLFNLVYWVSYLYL
T2 sequence (P28472 whole entry): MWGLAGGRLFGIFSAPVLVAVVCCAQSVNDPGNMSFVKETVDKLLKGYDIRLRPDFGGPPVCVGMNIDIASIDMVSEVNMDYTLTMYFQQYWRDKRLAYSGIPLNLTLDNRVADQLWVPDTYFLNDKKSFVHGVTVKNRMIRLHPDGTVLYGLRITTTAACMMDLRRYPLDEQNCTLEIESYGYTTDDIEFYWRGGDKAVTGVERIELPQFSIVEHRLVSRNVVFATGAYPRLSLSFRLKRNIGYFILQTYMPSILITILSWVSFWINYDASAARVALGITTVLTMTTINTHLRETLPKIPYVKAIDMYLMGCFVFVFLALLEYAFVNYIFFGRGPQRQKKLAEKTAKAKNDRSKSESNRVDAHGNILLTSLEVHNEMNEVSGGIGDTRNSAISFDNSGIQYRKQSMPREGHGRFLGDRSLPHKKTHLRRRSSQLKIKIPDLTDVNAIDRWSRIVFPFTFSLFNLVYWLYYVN
T2 sequence (P31644 whole entry): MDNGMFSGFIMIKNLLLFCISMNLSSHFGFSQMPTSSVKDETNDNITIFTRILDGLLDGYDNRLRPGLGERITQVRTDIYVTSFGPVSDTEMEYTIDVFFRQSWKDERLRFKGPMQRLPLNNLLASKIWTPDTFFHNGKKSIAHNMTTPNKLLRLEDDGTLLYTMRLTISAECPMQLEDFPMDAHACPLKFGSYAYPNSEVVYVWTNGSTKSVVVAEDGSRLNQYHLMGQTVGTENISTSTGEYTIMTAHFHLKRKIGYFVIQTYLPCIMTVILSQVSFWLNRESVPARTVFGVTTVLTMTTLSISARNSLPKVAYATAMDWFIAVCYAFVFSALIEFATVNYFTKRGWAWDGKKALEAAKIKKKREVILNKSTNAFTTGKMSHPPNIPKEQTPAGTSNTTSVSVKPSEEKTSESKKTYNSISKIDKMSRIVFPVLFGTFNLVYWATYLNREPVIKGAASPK
In short: (§2)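 Membranes from L(tk-) cells stably expressing human α1, α3 or α5 β3γ2 in 50 mM Tris pH 7.4. [3H]Ro15-1788 at 1.8 nM final, 30 min at 24 °C. Nonspecific binding set with 10 µM flunitrazepam, total binding in 0.1% DMSO. Filtration, scintillation counting. Ki is mean ± SEM of ≥3 independent determinations.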

[3] = molecular target: T3, GABA-A receptor; alpha-1/beta-3/gamma-2 (Homo sapiens, UniProt P14867+P18507+P28472); assay: Displacement of [3H]-Ro- 15-1788 binding from human recombinant Gamma-aminobutyric acid A receptor alpha-1-beta-3-gamma-2 expressed in mouse fibroblast L(tk-) cells (30 min at 24 degrees C, pH 7.4); format: cell-based; in short: as §2
T3 sequence (P14867 whole entry): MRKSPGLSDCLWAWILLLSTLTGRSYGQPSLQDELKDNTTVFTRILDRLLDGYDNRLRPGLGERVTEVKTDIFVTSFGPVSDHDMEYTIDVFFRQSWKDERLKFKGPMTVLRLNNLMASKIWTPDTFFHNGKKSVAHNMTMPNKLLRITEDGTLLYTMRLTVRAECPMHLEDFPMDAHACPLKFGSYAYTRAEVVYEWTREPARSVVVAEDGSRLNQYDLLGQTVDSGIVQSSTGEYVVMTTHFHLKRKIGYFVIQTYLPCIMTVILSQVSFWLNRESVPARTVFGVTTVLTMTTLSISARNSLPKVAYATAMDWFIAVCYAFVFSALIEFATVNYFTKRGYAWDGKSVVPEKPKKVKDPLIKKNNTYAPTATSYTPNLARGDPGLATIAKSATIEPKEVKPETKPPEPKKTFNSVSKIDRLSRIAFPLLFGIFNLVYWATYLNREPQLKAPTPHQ
T3 sequence (P18507 whole entry): T2 sequence (P18507 whole entry)
T3 sequence (P28472 whole entry): T2 sequence (P28472 whole entry)

[4] = molecular target: T4, GABA-A receptor; alpha-3/beta-3/gamma-2 (Homo sapiens, UniProt P18507+P28472+P34903); assay: Displacement of [3H]-Ro- 15-1788 binding from human recombinant Gamma-aminobutyric acid A receptor alpha-3-beta-3-gamma-2 expressed in mouse fibroblast L(tk-) cells (30 min at 24 degrees C, pH 7.4); format: cell-based; in short: as §2
T4 sequence (P18507 whole entry): T2 sequence (P18507 whole entry)
T4 sequence (P28472 whole entry): T2 sequence (P28472 whole entry)
T4 sequence (P34903 whole entry): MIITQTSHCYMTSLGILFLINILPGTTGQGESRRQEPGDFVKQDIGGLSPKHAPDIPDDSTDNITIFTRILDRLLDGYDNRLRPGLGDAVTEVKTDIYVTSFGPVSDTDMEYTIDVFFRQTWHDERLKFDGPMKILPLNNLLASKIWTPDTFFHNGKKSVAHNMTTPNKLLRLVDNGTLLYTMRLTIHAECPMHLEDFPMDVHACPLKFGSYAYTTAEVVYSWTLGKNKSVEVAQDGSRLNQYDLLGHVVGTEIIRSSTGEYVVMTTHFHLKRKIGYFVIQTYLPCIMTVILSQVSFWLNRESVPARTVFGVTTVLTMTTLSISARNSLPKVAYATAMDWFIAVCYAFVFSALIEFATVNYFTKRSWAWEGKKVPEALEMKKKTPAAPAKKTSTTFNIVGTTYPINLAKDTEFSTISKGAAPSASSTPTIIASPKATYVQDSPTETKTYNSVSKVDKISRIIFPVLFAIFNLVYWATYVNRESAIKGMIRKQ

[5] = molecular target: T5, GABA-A receptor; alpha-5/beta-3/gamma-2 (Homo sapiens) (UniProt P18507+P28472+P31644); assay: Efficacy at GABAA alpha-5-beta-3-gamma-2 receptor expressed in mouse fibroblast L(tk-) cells measured at 300 nM derived from at least three plates/day screened over a minimum of 2 days; format: functional, cell-based; in short: as §1
[6] = molecular target: T5, GABA-A receptor; alpha-5/beta-3/gamma-2 (Homo sapiens); assay: Efficacy for GABA-A alpha-5-beta-3-gamma-2 receptor expressed in mouse fibroblast L(tk-) cells at 300 nM derived from at least three plates/day screened over a minimum of 2 days; format: functional, cell-based; in short: as §1
[7] = molecular target: T1, GABA-A receptor; alpha-3/beta-3/gamma-2 (Homo sapiens); assay: Efficacy for GABA-A alpha-3-beta-3-gamma-2 receptor expressed in mouse fibroblast L(tk-) cells at 300 nM derived from at least three plates/day screened over a minimum of 2 days; format: functional, cell-based; in short: as §1

SMILES | Efficacy [1] | Ki [2] | Ki [3] | Ki [4] | Efficacy [5] | Efficacy [6] | Efficacy [7]
N#Cc1ccc(-c2cnnc(-c3ccccc3)c2)cc1 | 49 | 56 nM | 27 nM | 81 nM | 45 | – | –
N#Cc1cccc(-c2cnnc(-c3cccc(F)c3)c2)c1 | 3.6 | 4 nM | – | 7.2 nM | 0 | – | –
c1ccc(-c2cnnc(-c3ccccc3)c2)cc1 | -20 | 29 nM | 36 nM | 45 nM | -14 | – | –
CNc1cc(-c2cccc(Br)c2)cnn1 | 3 | 27 nM | 49 nM | 113 nM | -26 | – | –
CC(C)Nc1cc(-c2cccc(Br)c2)cnn1 | 25 | 7.2 nM | 7.3 nM | 22 nM | 14 | – | –
COC(=O)c1cccc(-c2cnnc(-c3ccccc3)c2)c1 | -7 | 11 nM | – | 29 nM | -48 | – | –
N#Cc1cccc(-c2cnnc(-c3ccc(F)cc3)c2)c1 | – | 14 nM | – | 26 nM | – | – | –
CN(C)c1cc(-c2cccc(Br)c2)cnn1 | -49 | 51 nM | 55 nM | 120 nM | -62 | – | –
CC(C)Oc1cc(-c2cccc(Br)c2)cnn1 | 28 | 36 nM | 26 nM | 60 nM | 12 | – | –
Brc1cccc(-c2cnnc(NCc3ccccc3)c2)c1 | 66 | 19 nM | – | 51 nM | 14 | – | –
CC(C)Oc1cccc(-c2cnnc(-c3ccccc3)c2)c1 | 22 | 8.4 nM | 12 nM | 27 nM | 18 | – | –
Cn1ncnc1COc1cccc(-c2cnnc(-c3ccccc3)c2)c1 | 43 | 8.8 nM | 8.5 nM | 10.4 nM | -5 | – | –
N#Cc1cccc(-c2cnnc(-c3ccccc3F)c2)c1 | -17 | 3.4 nM | – | 7.9 nM | -31 | – | –
COc1cc(-c2cccc(Br)c2)cnn1 | 42 | 54 nM | – | 205 nM | -18 | – | –
c1ccc(-c2cc(-c3cccc(-n4cnnc4)c3)cnn2)cc1 | 13 | 12 nM | – | 41 nM | -31 | – | –
N#Cc1cccc(-c2cnnc(-c3ccc(F)c(F)c3)c2)c1 | 32 | 13 nM | – | 41 nM | – | -15 | –
N#Cc1cccc(-c2cnnc(-c3ccc(F)cc3F)c2)c1 | – | 17 nM | – | 23 nM | -57 | – | –
N#Cc1cccc(-c2cc(-c3ccccc3)cnn2)c1 | – | > 666 nM | > 666 nM | > 666 nM | – | – | –
CCNc1cc(-c2cccc(Br)c2)cnn1 | 2 | 3.8 nM | 3.5 nM | 7.3 nM | -12 | – | –
Brc1cccc(-c2cnnc(-c3ccccc3)c2)c1 | – | 7.9 nM | 7.5 nM | 15 nM | -2 | – | -2
CCOc1cc(-c2cccc(Br)c2)cnn1 | 39 | 5.7 nM | 8.6 nM | 19 nM | 4 | – | –
CCNc1cc(-c2cccc(C#N)c2)cnn1 | 8 | 33 nM | – | 79 nM | -29 | – | –
COC(=O)c1c(-c2ccccc2)cnnc1-c1ccccc1 | – | 12 nM | 154 nM | 64 nM | – | 27 | –
N#Cc1cccc(-c2cnnc(OCc3ccccc3)c2)c1 | 60 | 17 nM | – | 60 nM | – | – | –
N#Cc1cccc(-c2cnnc(NCc3ccccc3)c2)c1 | 59 | 6.1 nM | – | 15 nM | 17 | – | –
c1ccc(-c2cc(-c3ccnc(-c4ccncc4)n3)cnn2)cc1 | -49 | 1.6 nM | 1.3 nM | 3.1 nM | -62 | – | –
COC(=O)c1sccc1-c1cnnc(-c2ccccc2)c1 | -44 | 12 nM | 88 nM | 45 nM | -39 | – | –
N#Cc1ccccc1-c1cnnc(-c2ccccc2)c1 | – | 323 nM | – | 440 nM | – | – | –
Brc1cccc(-c2cnnc(OCc3ccccc3)c2)c1 | 32 | 63 nM | – | 302 nM | – | – | –
CCOc1cc(-c2cccc(C#N)c2)cnn1 | 19 | 36 nM | – | 72 nM | -9 | – | –
